According to ChEMBL document CHEMBL5113552, “(-)-Epigallocatechin Gallate is a Noncompetitive Inhibitor of NAD Kinase” (ACS Med Chem Lett, 2022):
The source made the active and inactive calls. No cut-off for these calls is given here.

What was measured:
[1] = target: T1, NAD kinase (Homo sapiens, UniProt O95544); test: Inhibition of NADK (unknown origin) by HPLC analysis
T1 sequence (O95544 whole entry): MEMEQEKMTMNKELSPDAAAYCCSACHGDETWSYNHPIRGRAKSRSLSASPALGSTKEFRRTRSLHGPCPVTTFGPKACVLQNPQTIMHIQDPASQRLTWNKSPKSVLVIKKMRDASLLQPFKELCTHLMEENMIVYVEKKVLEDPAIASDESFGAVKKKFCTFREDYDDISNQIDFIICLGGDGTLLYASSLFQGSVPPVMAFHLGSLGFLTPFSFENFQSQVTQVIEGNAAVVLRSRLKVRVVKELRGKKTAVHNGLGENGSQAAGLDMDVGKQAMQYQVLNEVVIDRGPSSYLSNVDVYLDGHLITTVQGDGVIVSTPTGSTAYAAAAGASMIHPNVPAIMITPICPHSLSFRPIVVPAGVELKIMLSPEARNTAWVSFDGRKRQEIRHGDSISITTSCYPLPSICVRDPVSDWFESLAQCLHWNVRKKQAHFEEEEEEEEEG

[2] = tested on: CCRF-CEM; test: Cytotoxicity against human CCRF-CEM cells assessed as inhibition of cell growth; assay type: functional, cell-based
[3] = tested on: MOLT-4; test: Cytotoxicity against human MOLT-4 cells assessed as inhibition of cell growth; assay type: functional, cell-based
[4] = tested on: RL; test: Cytotoxicity against human RL cells assessed as inhibition of cell growth; assay type: functional, cell-based
[5] = Cytotoxicity against human C85 cells assessed as inhibition of cell growth; assay type: functional, cell-based; conditions: CCCL-1
[6] = target: T1, NAD kinase; test: Binding affinity to N-terminal full length NADK (unknown origin) expressed in Escherichia coli BL21(DE3) cells assessed as dissociation constant by surface plasmon resonance assay
[7] = target: T1, NAD kinase; test: Inhibition of NADK delta 95 kinase domain (unknown origin) at 80 uM measured after 30 mins by […]
[8] = target: T2, NAD kinase (Homo sapiens) (UniProt O95544); test: Binding affinity to human NADK (410 to 418 residues) assessed as decrease in deuterium incorporation at 80 uM measured after 30 mins by HDX-MS analysis; design: scale not given: the % may be the effect or the level left
T2 sequence (whole entry): T1 sequence (O95544 whole entry)

[9] = target: T2, NAD kinase (Homo sapiens); test: Binding affinity to human NADK (155 to 164 residues) assessed as decrease in deuterium incorporation at 80 uM measured after 30 mins by HDX-MS analysis; design: scale not given: the % may be the effect or the level left
[10] = target: T2, NAD kinase (Homo sapiens); test: Binding affinity to human NADK (345 to 365 residues) assessed as decrease in deuterium incorporation at 80 uM measured after 30 mins by HDX-MS analysis; design: scale not given: the % may be the effect or the level left
[11] = tested on: PC-9; test: Cytotoxicity against human PC-9 cells harboring wild type KRAS assessed as inhibition of cell growth at 60 uM measured on day 4; assay type: functional, cell-based
Outline: (§1)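 Lung cancer cell lines (PC-9 KRAS WT, A549 KRAS G12S, H358 and H23 KRAS G12C) exposed to a range of concentrations. Growth curves were built by following cell number over days (day 4 is cited) against a DMSO control. n = 3 replicates; significance was judged at P < 0.05, 0.01 and 0.001.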

[12] = tested on: A549; test: Cytotoxicity against human A549 cells harboring KRAS […] mutant assessed as inhibition of cell growth at 30 uM; assay type: functional, cell-based
[13] = tested on: NCI-H358; test: Cytotoxicity against human H358 cells harboring KRAS G12C mutant assessed as inhibition of cell growth at 30 uM; assay type: functional; outline: as §1
[14] = tested on: NCI-H23; test: Cytotoxicity against human H23 cells harboring KRAS G12C mutant assessed as inhibition of cell growth at 30 uM; assay type: functional; outline: as §1
[15] = tested on: A549; test: Cytotoxicity against human A549 cells harboring KRAS G12S mutant assessed as inhibition of cell growth at 50 uM
[16] = target: T1, NAD kinase; test: Non-competitive inhibition of N-terminal full length NADK (unknown origin) expressed in Escherichia coli BL21(DE3) cells by enzymatic activity assay
[17] = target: T1, NAD kinase; test: Inhibition of human NADK by HPLC analysis

**Q.** With Oc1cc(O)c2c(c1)O[C@H](c1cc(O)c(O)c(O)c1)[C@H](O)C2 [EPIGALLOCATECHIN] as the compound, how does the IC50 [1] read?
**A.** > 100 µM

**Q.** Which IC50 [2] does the source give for NC(=S)c1cccnc1 here?
**A.** 10 µM

**Q.** What about the IC50 [3] of the same compound?
**A.** 10 µM

**Q.** And the IC50 [4]?
**A.** 10 µM

**Q.** And the IC50 [5]?
**A.** 10 µM

**Q.** For O=C(O[C@@H]1Cc2c(O)cc(O)cc2O[C@@H]1c1cc(O)c(O)c(O)c1)c1cc(O)c(O)c(O)c1 [EPIGALOCATECHIN GALLATE], which Kd [6] is on record?
**A.** 1.78 µM

**Q.** And the IC50 [7]?
**A.** 0.96 µM

**Q.** What about the Activity [8] of the same compound?
**A.** 21.8%

**Q.** And the Activity [9]?
**A.** 12.9%

**Q.** And the Activity [10]?
**A.** 21.1%

**Q.** What about the Activity [11] of the same compound?
**A.** Active

**Q.** What about the Activity [12] of the same compound?
**A.** Active

**Q.** What about the inhibition at 30 µM [13] of the same compound?
**A.** 100%

**Q.** What about the inhibition at 30 µM [14] of the same compound?
**A.** 100%

**Q.** What about the inhibition at 50 µM [15] of the same compound?
**A.** 100%

**Q.** What about the Ki [16] of the same compound?
**A.** 3.28 µM

**Q.** For Oc1cc(O)c2c(c1)O[C@@H](c1cc(O)c(O)c(O)c1)[C@H](O)C2 [(-)-GALLOCATECHIN], which IC50 [1] is on record?
**A.** > 100 µM

**Q.** For Nc1ncnc2c1nc(Br)n2[C@@H]1O[C@H](CSSC[C@H]2O[C@@H](n3c(Br)nc4c(N)ncnc43)[C@H](O)[C@@H]2O)[C@@H](O)[C@H]1O, which Ki [17] is on record?
**A.** 6 µM

**Q.** For Nc1ncnc2c1ncn2[C@@H]1O[C@H](CSSC[C@H]2O[C@@H](n3cnc4c(N)ncnc43)[C@H](O)[C@@H]2O)[C@@H](O)[C@H]1O, which Ki [17] is on record?
**A.** 45 µM

**Q.** With Nc1ncnc2c1ncn2[C@@H]1O[C@H](CSSC[C@H]2O[C@@H](n3c(Br)nc4c(N)ncnc43)[C@H](O)[C@@H]2O)[C@@H](O)[C@H]1O as the compound, how does the Ki [17] read?
**A.** 6 µM
